Common to all, as to type: in vivo, human
The nature of data set [1]: Phase I multiple ascending dose study of ALZ-801 capsule and tablet. The note with it: plasma; for AUC24: mean ± SD.
Data set [2] is described as follows: Urine drug recovery, renal clearance and estimate of oral bioavailability. The note with it: for Mean Ae / CLr: Cohort D, 24-h urine; for CLr: mean ± SD. A digest of the protocol:
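Cohort D: 265 mg immediate-release tablet in the fed state (meal 30 min pre-dose), once on day 1, twice daily days 2–6, once on day 7. Urine was collected over 24 h on days 1 and 7 and assayed by LC-MS (LLOQ 30 ng/mL ALZ-801, 100 ng/mL tramiprosate). Renal clearance was calculated as Ae divided by plasma AUC24.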

Data set [3] in a line: Phase I single ascending dose study of ALZ-801 loose-filled capsule. The note with it: plasma, ALZ-801 capsule 172 and 300 mg doses. The method in brief:
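Single fasted oral loose-filled capsules; 172 mg in 36 healthy subjects over 50 y (parallel, randomized 1:1:1), 300 mg in 15 subjects over 50 y. Plasma sampled over 48 h into K3 EDTA on ice, spun 2000g 10 min 4 °C, stored at or below −20 °C. LC-MS assay; non-compartmental analysis; Tmax as median (range).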

In the case of `O=C(O)CCS(=O)(=O)O` [NRM5074], the AUC24 in data set [1] (Day 1, fed, ALZ-801 tablet 265 mg (Cohort D)) came out at 1810 ± 348 ng·h/mL; in data set [1] (Day 7, fed, ALZ-801 tablet 265 mg twice daily (Cohort D)), 5470 ± 1030 ng·h/mL. For the same compound, the “median T max” value is given as 5 h in data set [1] (days 7 and 14, all dosing regimens); “approximately 5 h” in data set [3]. The T max range in data set [1] (single oral dose of ALZ-801, day 1) is recorded as 2 to 16 h. Also, the “Mean Ae” value in data set [2] (Day 1, ALZ-801 tablet 265 mg) is given as 70.8 mg; in data set [2] (Day 7, ALZ-801 tablet 265 mg), 188.7 mg. For the same compound, the CLr was 652 ± 161 mL/min in data set [2] (Day 1, ALZ-801 tablet 265 mg) and 575 ± 218 mL/min in data set [2] (Day 7, ALZ-801 tablet 265 mg). Besides, the “mean CLr (range)” value in data set [2] (across dosing cohorts and days, Study 2) was 500 to 1570 mL/min.
